pEC50, pIC50: −log10 of the molar value.
Experiments:
[1] = system: Human immunodeficiency virus 1; assay: Antiviral activity against HIV-1 infected in human MT4 cells measured on day 5 post-infection by trypan blue dye staining-based method; format: functional, cell-based; details: Human immunodeficiency virus 1, MT4, 120 h
[2] = system: Human immunodeficiency virus 2; assay: Antiviral activity against HIV-2 infected in human MT4 cells measured on day 5 post-infection by trypan blue dye staining-based method; format: functional, cell-based; details: Human immunodeficiency virus 2, MT4, 120 h
[3] = system: Human immunodeficiency virus 1; assay: Antiviral activity against CXCR4-tropic HIV-1 NL4-3 infected in human TZM-bl cells assessed as inhibition of virus-induced cytopathic effect preincubated with cells for 30 mins followed by viral infection measured after 48 hrs in presence of p-24 HIV-1 Ag by luciferase reporter gene assay; format: functional, cell-based; details: Human immunodeficiency virus 1, NL4-3, TZM-bl
Outline: (§1)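 TZM-bl cells, 1 × 10^4 per well in DMEM with 10% FBS and 10 mM […], incubated 30 min at 37 °C with compound. Then HIV-1 NL4.3 (X4) or BaL (R5) added at 100 pg p24 Ag per well. After 48 h, cells lysed with luciferase substrate. Tat-induced luminescence read after 10 min dark incubation as a measure of replication.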

[4] = system: Human immunodeficiency virus 1; assay: Antiviral activity against CCR5 tropic HIV1 BaL infected in human TZM-bl cells assessed as inhibition of virus-induced cytopathic effect preincubated with cells for 30 mins followed by viral infection measured after 48 hrs in presence of p-24 HIV-1 Ag by luciferase reporter gene assay; format: functional, cell-based; details: Human immunodeficiency virus 1, BaL; outline: as §1
[5] = Cytotoxicity against human TZM-bl cells assessed as cell viability by tetrazolium dye assay; format: cell-based
[6] = system: Human immunodeficiency virus 1; assay: (§2) Antiviral activity against CXCR4-tropic HIV-1 NL4-3 infected in human PHA-stimulated PBMC assessed as inhibition of viral replication by measuring reduction in p24 antigen production preincubated with cells for 30 mins followed by viral infection measured on day 10 post infection in presence of IL-2 by ELISA; format: functional; details: Human immunodeficiency virus 1, NL4-3
Outline: (§3)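 PBMCs stimulated with 2 μg/mL PHA for 3 days at 37 °C, then 5 × 10^5 cells/ml preincubated 30 min at 37 °C with serial compound dilutions plus 2 ng/mL IL-2. Infected with 1500 pg/well HIV-1 BaL or 500 pg/well other isolates. IL-2 re-added on days 3 and 6. Supernatant p24 Ag measured by ELISA at day 10. EC50 is 50% inhibition of replication.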

[7] = system: Human immunodeficiency virus 1; assay: as §2, with “CCR5 tropic HIV1 BaL” for “CXCR4-tropic HIV-1 NL4-3”; format: functional; details: Human immunodeficiency virus 1, BaL; outline: as §3
[8] = Cytotoxicity against human PHA-stimulated PBMC assessed as cell viability by tetrazolium dye assay; format: cell-based
[9] = Selectivity index, ratio of CC50 for human TZM-bl cells to EC50 for CXCR4-tropic HIV-1 NL4-3 infected in human TZM-bl cells; format: toxicity, cell-based; details: read-out: Ratio CC50/EC50
[10] = Selectivity index, ratio of CC50 for human TZM-bl cells to EC50 for CCR5 tropic HIV1 BaL infected in human TZM-bl cells; format: toxicity, cell-based; details: read-out: Ratio CC50/EC50
[11] = Selectivity index, ratio of CC50 for human PHA-stimulated PBMC to IC50 for CXCR4-tropic HIV-1 NL4-3 infected in human PHA-stimulated PBMC
[12] = Selectivity index, ratio of CC50 for human PHA-stimulated PBMCs to IC50 for CCR5 tropic HIV1 BaL infected in human PHA-stimulated PBMC
Hepatitis B virus [13] = assay: Antiviral activity against HBV ayw1 infected in human HepG2(2.2.15) cells assessed as reduction in viral replication by measuring extracellular viral DNA copy number after 6 days by real-time qPCR method; format: functional, cell-based; details: ayw1, HepG2 2.2.15, 144 h
Outline: (§4)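 HepG2.2.15 cells (two copies of HBV ayw1 genome), 1.5 × 10^4/well in DMEM with 2% FBS and 380 μg/mL G418. After 16–24 h, compound added in triplicate, medium with compound renewed at day 3. Supernatant collected at day 6, Pronase-treated, and extracellular HBV DNA measured by TaqMan qPCR (precore/core) against an HBV DNA standard curve. EC50/EC90 derived; CC50 by MTS uptake.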

[14] = Cytotoxicity against human HepG2.2.15 cells assessed as cell viability by tetrazolium dye uptake assay; format: cell-based, HepG2 2.2.15
Outline: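 HepG2.2.15 cells (two integrated copies of HBV ayw1 genome) were seeded at 1.5 × 10^4 cells/well in DMEM with 2% FBS, 380 μg/mL G418, glutamine, antibiotics and nonessential amino acids. After 16−24 h, medium with various compound concentrations was added in triplicate and renewed on day 3. After 6 days of treatment, viability was read by MTS uptake and CC50 was calculated.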

[15] = Selectivity index, ratio of CC50 for HepG2.2.15 cells to EC50 for HBV ayw1 infected in human HepG2(2.2.15) cells assessed as reduction in viral replication by measuring extracellular viral DNA copy; outline: as §4
Human betaherpesvirus 5 [16] = assay: Antiviral activity against Human cytomegalovirus AD169 infected in HEL cells assessed as inhibition of virus-induced cytopathic effect; format: functional, cell-based; details: Human betaherpesvirus 5, AD169, HEL
Outline: (§5)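 HEL fibroblast monolayers inoculated with 100 CCID50 HCMV (AD-169, Davis) or 20 PFU VZV (TK+ Oka, TK− 07-1). Adsorbed 1–2 h, inoculum removed, then incubated with compound dilutions. HCMV cytopathicity or VZV plaques scored once untreated infected controls reached completion. EC50 is 50% reduction. SI is CC50/EC50, and the potency ratio is the ratio of EC50s.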

Human betaherpesvirus 5 [17] = assay: Antiviral activity against HCMV Davis strain infected in HEL cells assessed as inhibition of virus-induced cytopathic effect; format: functional, cell-based; details: Human betaherpesvirus 5, Davis; outline: as §5
Human alphaherpesvirus 3 [18] = assay: Antiviral activity against thymidine kinase expressing Varicella-Zoster virus Oka strain assessed as inhibition of plaque formation; format: functional; details: Human alphaherpesvirus 3, strain Oka vaccine; outline: as §5
Human alphaherpesvirus 3 [19] = assay: Antiviral activity against thymidine kinase deficient Varicella-Zoster virus 07-1 infected in HEL cells assessed as inhibition of plaque formation; format: functional, cell-based; details: Human alphaherpesvirus 3, 07-1, HEL; outline: as §5
[20] = Cytotoxic activity against HEL cells assessed as alteration of cell morphology after 3 days by microscopic method; format: cell-based; details: human
Outline: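 HEL cells with compound; MCC is the lowest concentration giving microscopically detectable alteration of cell morphology.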

[21] = Cytotoxic activity against HEL cells assessed as reduction in cell proliferation after 3 days by coulter counting method; format: cell-based; details: human
Outline: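 HEL cells seeded at 5 × 10^3/well, grown 24 h, then given compound for 3 days at 37 °C. Cell number counted by Coulter counter. CC50 is 50% reduction of proliferation relative to untreated controls, read from graphic plots.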

[22] = Selectivity index, ratio of CC50 for human HEL cells to EC50 for HCMV AD-169 strain; outline: as §5
[23] = Selectivity index, ratio of CC50 for human HEL cells to EC50 for HCMV Davis strain; outline: as §5
Hepatitis B virus [24] = assay: Antiviral activity against HBV infected in human HepG2(2.2.15) cells assessed as decrease in extracellular HBV DNA levels after 12 days by dot blot analysis; format: functional, cell-based; details: HepG2 2.2.15, 288 h
Hepatitis B virus [25] = assay: Antiviral activity against HBV ayw1 infected in human HepG2(2.2.15) cells assessed as reduction in viral replication by measuring intracellular viral DNA copy number after 6 days byr by real-time qPCR assay; format: functional, cell-based; details: ayw1, HepG2 2.2.15, 144 h
Outline: (§6)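 Run as the HepG2.2.15 6-day assay (triplicate compound, medium with compound renewed at day 3). At the end, total intracellular DNA was isolated from the cells and HBV DNA copy number measured by TaqMan qPCR. EC50/EC90 derived; SI is CC50/EC50.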

[26] = Selectivity index, ratio of CC50 for HepG2.2.15 cells to EC50 for HBV ayw1 infected in human HepG2(2.2.15) cells assessed as reduction in viral replication by measuring intracellular viral DNA copy; outline: as §6

SMILES | pEC50 [1] | pEC50 [2] | pEC50 [3] | pEC50 [4] | CC50 [5] | pIC50 [6] | pIC50 [7] | CC50 [8] | selectivity ratio [9] | selectivity ratio [10] | Ratio CC50/IC50 [11] | Ratio CC50/IC50 [12] | pEC50 (Hepatitis B virus [13]) | EC90 (Hepatitis B virus [13]) | CC50 [14] | Ratio CC50/EC50 [15] | pEC50 (Human betaherpesvirus 5 [16]) | pEC50 (Human betaherpesvirus 5 [17]) | pEC50 (Human alphaherpesvirus 3 [18]) | pEC50 (Human alphaherpesvirus 3 [19]) | also measured
Nc1nc(N)c2ncn(C[C@H](CF)OCP(=O)(O)O)c2n1 | 5.37 | 5.34 |  |  |  |  |  |  |  |  |  |  |  |  |  |  |  |  |  |  | 
CCCCCOC(=O)C[C@H](NP(=O)(CO[C@H](CF)Cn1cnc2c(=O)[nH]c(N)nc21)Oc1ccccc1)C(=O)OCCCCC (stereo not given in full) |  |  | 6.80 | 6.66 | > 100 µM | 7.52 | 6.89 | 11.2 µM | > 625 | > 455 | 374 | 86 | 6.89 | 2.86 µM | > 100 µM | >769 | 5.23 | 5.52 | 6.23 | 7.10 | MCC at 72 h [20]: 153 µM; CC50 at 72 h [21]: 27.8 µM; Ratio CC50/EC50 [22]: <10; Ratio CC50/EC50 [23]: <10
Nc1nc2c(ncn2CC(CF)OCP(=O)(O)O)c(=O)[nH]1 (stereo not given) | 5.30 | 5.30 |  |  |  |  |  |  |  |  |  |  |  |  |  |  |  |  |  |  | 
Nc1ncnc2c1ncn2C[C@@H](CF)OCP(=O)(O)O | 5.10 | 5.10 | 5.23 | 5.19 | > 100 µM | 5.92 | 5.43 | > 100 µM | > 17 | > 15 | 84 | 27 | < 5.78 | > 100 µM | > 100 µM | >61 | < 3.48 | < 3.48 | 4.01 | 3.88 | MCC at 72 h [20]: > 328 µM; pEC50 (Hepatitis B virus [24]): 5.92
Nc1ccn([C@@H]2CS[C@H](CO)O2)c(=O)n1 [LAMIVUDINE] |  |  |  |  |  |  |  |  |  |  |  |  | 7.70 | > 2 µM | > 2 µM | >105 |  |  |  |  | pEC50 (Hepatitis B virus [25]): 8.05; EC90 (Hepatitis B virus [25]): > 2 µM; Ratio CC50/EC50 [26]: >225

From ChEMBL document CHEMBL4038313, “Expanding the Antiviral Spectrum of 3-Fluoro-2-(phosphonomethoxy)propyl Acyclic Nucleoside Phosphonates: Diamyl Aspartate Amidate Prodrugs” (J Med Chem, 2017)
